Our source for the IC50 values is ChEMBL document CHEMBL1157097, “Humulane and germacrane sesquiterpenes from Ferula lycia” (J Nat Prod, 2010).

One test deals with K562. The experiment in a line: Cytotoxicity against human imitinib-resistant K562 cells by MTT assay. The format is functional, cell-based. Summed up:
(§1)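 Cells grown in RPMI 1640 with 1% glutamine, 1% penicillin/streptomycin and 10% fetal calf serum, then exposed to the sesquiterpenes. Viability was read by MTT. Bone marrow came from three healthy volunteers who gave informed consent. Camptothecin was the positive control for Raji.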
In general terms: Tetrazolium assays rely on reduction of a dye to a coloured formazan, in cell work by metabolically active cells.

The nature of test [1]: Cytotoxicity against mouse dasatinib-resistant DA1-3b cells carrying pCDNA3-p210BCR/ABL plasmid by MTT assay. The class given is functional, cell-based. Summed up:
as §1

The nature of test [2]: Cytotoxicity against human bone marrow cells by MTT assay. The class given is cell-based. Conditions: Bone marrow cell; call rule not given here. Summed up: as §1
The test system of a further test is Raji. The experiment in a line: Cytotoxicity against human Raji cells by MTT assay. The class given is functional, cell-based. An outline of the steps: as §1
The mark [3] stands for this setting: Homo sapiens, K562, read-out: IC50.
Setting [4] is: Mus musculus, DA1-3b, read-out: IC50.

Consider `COc1cc(C(=O)O[C@@H]2C/C=C(\C)CCCC(C)(C)[C@@H](O)/C=C\2C)ccc1O` [JUNIFERIN], for which the figures for the IC50 (in the test on K562 (setting [3]); in test [1] (setting [4])) were more than 50 µM and 29 µM, respectively.

On to `C/C1=C/[C@H](O)C(C)(C)CCC/C(C)=C/C[C@H]1OC(=O)c1ccccc1` [LYCIFERIN C], for which the IC50 result (in the test with K562 (k562); in test [1] (da1-3b)) was “Not Active” in each case.

Take `C/C1=C/[C@H](O)C(C)(C)CCC/C(C)=C/C[C@H]1OC(=O)c1ccc(O)cc1` [JUNIFERDIN]: the IC50 was more than 50 µM in the test on K562 (setting [3]) and 23.7 µM in test [1] (setting [4]).

`COc1cc(C(=O)O[C@H]2/C=C(\C)CC/C=C(\C)CC[C@H]2C(C)C)ccc1O`: the IC50 entry (with K562 (k562); in test [1] (da1-3b)) was “Not Active” throughout.

On to `C/C=C(/C)C(=O)O[C@@H]1C/C=C(\C)CCCC(C)(C)[C@@H](O)/C=C\1C` [LYCIFERIN A], for which the IC50 entry (with K562 (k562); in test [1] (da1-3b)) was “Not Active” each time.

For `CC(=O)O[C@H]1/C=C(/C)[C@H](OC(=O)c2ccc(O)cc2)C/C=C(\C)CCCC1(C)C` [JUNIFERININ], the IC50 came out at 30.7 µM in test [2], 33 µM in the test on K562 (setting [3]), 13 µM with Raji and 18.6 µM in test [1] (setting [4]).

As to `C=C1/C=C/C(C)(C)[C@H](OC(=O)c2ccc(O)c(OC)c2)CC/C(C)=C/CC1` [VANILLOYL FERVANOL], the 50% inhibitory concentration (IC50) entry (with K562 (k562); in test [1] (da1-3b)) was “Not Active” in each case.

Consider `C/C1=C\[C@H](OC(=O)c2ccc(O)cc2)[C@H](C(C)C)CC/C(C)=C/CC1`, for which the IC50 in test [2] was more than 50 µM; in the test on K562 (setting [3]) it was 25.3 µM; in the test with Raji it was 20.9 µM; in test [1] (setting [4]) it was 24.7 µM.

Regarding `C/C=C(/C)C(=O)O[C@@H]1C/C=C(\C)CCCC(C)(C)[C@@H](OC(C)=O)/C=C\1C` [LYCIFERIN B], the IC50 with K562 (setting [3]) is more than 50 µM; in test [1] (setting [4]), 45 µM.

Take `CC[C@@]1(O)C(=O)OCc2c1cc1n(c2=O)Cc2cc3ccccc3nc2-1` [CAMPTOTHECIN]: the results for the IC50 (with K562 (setting [3]); in the test with Raji; in test [1] (setting [4])) were 0.002 µM, 1 µM and 0.03 µM, respectively.

As to `COc1cc(C(=O)O[C@@H]2C/C=C(\C)CCCC(C)(C)[C@@H](OC(C)=O)/C=C\2C)ccc1O` [LYCIFERIN E], the IC50 in the test on K562 (setting [3]) was 41.5 µM; in test [1] (setting [4]) it was 20.1 µM.

For `CC(=O)O[C@H]1/C=C(/C)[C@H](OC(=O)c2ccccc2)C/C=C(\C)CCCC1(C)C` [LYCIFERIN D], the IC50 in the test on K562 (setting [3]) was more than 50 µM; in test [1] (setting [4]), 45 µM.

What is called IC50 is the concentration that inhibits the measured activity by half.
